Measured values from ChEMBL document CHEMBL4359929, “Piperidine and piperazine inhibitors of fatty acid amide hydrolase targeting excitotoxic pathology” (Bioorg Med Chem, 2019).
The source made the active and inactive calls. The calls are words filed in the database; no cut-off is given here.

Experiments:
[1] = target: T1, Fatty-acid amide hydrolase 1 (Homo sapiens, UniProt O00519); assay: Inhibition of human recombinant MBP-tagged FAAH expressed in Escherichia coli cells using AAMCA as substrate incubated for 15 mins followed by substrate addition and measured after every 20 mins for 4 hrs by fluorescence based assay
T1 sequence (O00519 whole entry): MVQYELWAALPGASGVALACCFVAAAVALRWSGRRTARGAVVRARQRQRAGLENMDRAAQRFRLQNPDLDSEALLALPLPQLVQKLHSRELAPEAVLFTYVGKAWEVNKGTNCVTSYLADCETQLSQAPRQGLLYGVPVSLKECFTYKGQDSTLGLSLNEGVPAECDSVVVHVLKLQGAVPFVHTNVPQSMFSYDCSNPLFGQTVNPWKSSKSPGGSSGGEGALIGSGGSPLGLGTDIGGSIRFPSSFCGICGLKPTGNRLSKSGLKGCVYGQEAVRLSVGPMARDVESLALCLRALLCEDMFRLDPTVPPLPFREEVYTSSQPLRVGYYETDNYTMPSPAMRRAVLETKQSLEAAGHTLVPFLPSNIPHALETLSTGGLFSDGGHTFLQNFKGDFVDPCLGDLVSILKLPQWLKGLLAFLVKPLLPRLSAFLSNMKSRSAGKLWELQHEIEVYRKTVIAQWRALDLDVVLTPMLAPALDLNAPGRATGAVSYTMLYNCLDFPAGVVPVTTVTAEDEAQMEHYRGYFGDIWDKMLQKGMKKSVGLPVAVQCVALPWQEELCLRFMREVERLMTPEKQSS
Outline: (§1)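 Fluorescent enzyme assay in throughput format. Human recombinant FAAH or purified rat FAAH used arachidonoyl 7-amino-4-methylcoumarin amide as substrate; human recombinant MGL was run by a similar fluorometric procedure.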

[2] = target: T2, Fatty-acid amide hydrolase 1 (Rattus norvegicus, UniProt P97612); assay: Inhibition of rat recombinant His/GST-tagged FAAH expressed in Escherichia coli cells using AAMCA as substrate incubated for 15 mins followed by substrate addition and measured after every 20 mins for 4 hrs by fluorescence based assay; outline: as §1
T2 sequence (P97612 whole entry): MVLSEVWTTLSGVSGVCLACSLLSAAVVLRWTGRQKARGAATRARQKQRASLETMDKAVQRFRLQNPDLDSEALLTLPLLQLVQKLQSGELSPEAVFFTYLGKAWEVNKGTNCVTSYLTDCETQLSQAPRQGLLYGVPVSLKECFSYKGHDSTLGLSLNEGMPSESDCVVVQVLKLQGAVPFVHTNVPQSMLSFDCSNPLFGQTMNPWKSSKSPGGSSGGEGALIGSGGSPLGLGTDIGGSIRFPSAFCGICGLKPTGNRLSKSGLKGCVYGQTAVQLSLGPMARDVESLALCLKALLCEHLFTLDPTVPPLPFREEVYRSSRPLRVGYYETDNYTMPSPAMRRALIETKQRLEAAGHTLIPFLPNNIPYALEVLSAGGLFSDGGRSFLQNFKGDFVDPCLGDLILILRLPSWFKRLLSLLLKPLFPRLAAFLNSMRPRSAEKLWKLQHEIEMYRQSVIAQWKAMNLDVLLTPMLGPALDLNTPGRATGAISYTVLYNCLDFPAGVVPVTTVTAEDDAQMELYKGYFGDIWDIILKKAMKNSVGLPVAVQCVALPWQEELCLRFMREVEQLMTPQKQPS

[3] = target: T3, Monoglyceride lipase (Homo sapiens, UniProt Q99685); assay: Inhibition of human recombinant His-tagged MGL expressed in Escherichia coli BL21 DE3 cells using AHMMCE as substrate preincubated with enzyme for 15 mins followed by substrate addition and measured after every 15 mins for 3 hrs by fluorescence based assay; outline: as §1
T3 sequence (Q99685 whole entry): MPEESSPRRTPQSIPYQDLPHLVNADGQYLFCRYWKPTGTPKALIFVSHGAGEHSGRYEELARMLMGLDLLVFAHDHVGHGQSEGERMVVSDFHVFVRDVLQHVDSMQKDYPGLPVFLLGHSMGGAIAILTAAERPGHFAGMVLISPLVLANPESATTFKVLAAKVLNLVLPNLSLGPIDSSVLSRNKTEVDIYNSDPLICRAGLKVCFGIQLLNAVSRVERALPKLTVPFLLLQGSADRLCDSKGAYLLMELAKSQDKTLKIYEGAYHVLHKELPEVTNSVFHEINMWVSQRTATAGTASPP

[4] = Stability in human liver microsomes assessed as half life; format: ADME, Microsome
Outline: (§2)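 Stability assessed as half-life in human, rat and mouse plasma and gastric fluid, and in human, rat and mouse liver microsomal preparations.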

[5] = Stability in rat liver microsomes assessed as half life; format: ADME, Microsome; outline: as §2
[6] = Stability in mouse liver microsomes assessed as half life; format: ADME, Microsome; outline: as §2
[7] = Stability in human plasma assessed as half life; format: ADME, cell-free; outline: as §2
[8] = Stability in rat plasma assessed as half life; format: ADME, cell-free; outline: as §2
[9] = Stability in mouse plasma assessed as half life; format: ADME, cell-free; outline: as §2
[10] = Stability in human gastric fluid assessed as half life; format: ADME, tissue-based, Gastric juice; outline: as §2
[11] = Stability in rat gastric fluid assessed as half life; format: ADME, tissue-based, Gastric juice; outline: as §2
[12] = Stability in mouse gastric fluid assessed as half life; format: ADME, tissue-based, Gastric juice; outline: as §2
[13] = species: Homo sapiens; assay: Selectivity ratio of IC50 for human recombinant His-tagged MGL expressed in Escherichia coli BL21 DE3 cells to IC50 for human recombinant MBP-tagged FAAH expressed in Escherichia coli cells by fluorescence based assay
[14] = species: Homo sapiens; assay: Selectivity ratio of IC50 for human full length ABHD6 expressed in Escherichia coli cells to IC50 for human recombinant MBP-tagged FAAH expressed in Escherichia coli cells by fluorescence based assay
[15] = target: Cannabinoid receptor 1 (Rattus norvegicus) (UniProt P20272); assay: Displacement of [3H]CP55940 from CB1 receptor in rat brain by competition-equilibrium binding analysis; format: tissue-based
Outline: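 Rat brain membranes as CB1 source; competition-equilibrium binding against [3H]CP-55,940.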
Target sequence in this assay (P20272 whole entry): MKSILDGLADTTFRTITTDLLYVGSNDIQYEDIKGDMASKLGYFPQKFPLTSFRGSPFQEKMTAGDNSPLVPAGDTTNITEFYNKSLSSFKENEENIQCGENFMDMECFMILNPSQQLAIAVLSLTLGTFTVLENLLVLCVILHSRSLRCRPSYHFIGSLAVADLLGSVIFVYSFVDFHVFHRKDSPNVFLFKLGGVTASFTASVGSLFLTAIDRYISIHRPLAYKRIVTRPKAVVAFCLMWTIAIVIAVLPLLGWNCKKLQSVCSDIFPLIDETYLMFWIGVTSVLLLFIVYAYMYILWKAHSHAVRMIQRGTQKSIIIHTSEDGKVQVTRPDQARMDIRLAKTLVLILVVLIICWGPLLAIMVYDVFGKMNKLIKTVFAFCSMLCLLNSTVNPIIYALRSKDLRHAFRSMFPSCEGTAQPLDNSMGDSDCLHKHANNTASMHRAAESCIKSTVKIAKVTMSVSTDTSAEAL

[16] = target: Cannabinoid receptor 2 (Mus musculus) (UniProt P47936); assay: Displacement of [3H]CP55940 from mouse CB2 receptor expressed in HEK293 cells by competition-equilibrium binding analysis; format: cell-based
Cannabinoid receptor 2 (Mus musculus), sequence (P47936 whole entry): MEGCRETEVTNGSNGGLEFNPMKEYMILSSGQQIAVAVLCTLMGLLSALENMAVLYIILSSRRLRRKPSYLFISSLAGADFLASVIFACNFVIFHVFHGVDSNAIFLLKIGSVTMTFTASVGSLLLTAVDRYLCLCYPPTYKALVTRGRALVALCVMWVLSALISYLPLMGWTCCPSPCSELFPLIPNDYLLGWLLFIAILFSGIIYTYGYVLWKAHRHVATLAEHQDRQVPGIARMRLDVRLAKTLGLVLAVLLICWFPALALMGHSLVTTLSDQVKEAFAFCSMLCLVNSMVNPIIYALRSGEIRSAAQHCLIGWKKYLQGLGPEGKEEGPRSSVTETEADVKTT
Outline: (§3)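 HEK293 cell membranes expressing mouse or human CB2; competition-equilibrium binding against [3H]CP-55,940.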

[17] = target: Cannabinoid receptor 2 (Homo sapiens) (UniProt P34972); assay: Displacement of [3H]CP55940 from human CB2 receptor expressed in HEK293 cells by competition-equilibrium binding analysis; format: cell-based; outline: as §3
Cannabinoid receptor 2 (Homo sapiens), sequence (P34972 whole entry): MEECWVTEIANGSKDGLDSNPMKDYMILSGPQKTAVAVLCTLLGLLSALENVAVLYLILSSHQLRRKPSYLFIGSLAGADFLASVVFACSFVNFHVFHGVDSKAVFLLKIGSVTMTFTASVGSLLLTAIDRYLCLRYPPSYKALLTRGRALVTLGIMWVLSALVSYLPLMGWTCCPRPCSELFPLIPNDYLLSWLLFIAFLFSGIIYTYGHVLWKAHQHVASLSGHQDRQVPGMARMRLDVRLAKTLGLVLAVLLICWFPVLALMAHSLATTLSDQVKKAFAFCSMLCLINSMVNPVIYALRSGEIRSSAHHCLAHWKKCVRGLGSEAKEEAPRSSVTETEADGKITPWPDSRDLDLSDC

[18] = Selectivity ratio of IC50 for human recombinant His-tagged MGL expressed in Escherichia coli BL21 DE3 cells to IC50 for rat recombinant His/GST-tagged FAAH expressed in Escherichia coli cells by fluorescence based assay
[19] = Selectivity ratio of IC50 for human full length ABHD6 expressed in Escherichia coli cells to IC50 for rat recombinant His/GST-tagged FAAH expressed in Escherichia coli cells by fluorescence based assay
[20] = target: Cannabinoid receptor 1 (Rattus norvegicus) (UniProt P20272); assay: Displacement of [3H]CP55940 from CB1 receptor in rat brain by competition-equilibrium binding analysis
Target sequence in this assay (P20272 whole entry, looked up): as the sequence (P20272 whole entry) above

Row | Structure (SMILES) | IC50 [1] [nM] | IC50 [2] [nM] | IC50 [3] [nM] | half-life [4] [min] | half-life [5] [min] | half-life [6] [min] | half-life [7] [min] | half-life [8] [min] | half-life [9] [min] | half-life [10] [min] | half-life [11] [min] | half-life [12] [min] | Ratio IC50 [13] | Ratio IC50 [14] | Activity [15] | Activity [16] | Activity [17] | Ratio IC50 [18] | Ratio IC50 [19] | Activity [20]
1 | O=C(Oc1cccc(N2CCS(=O)(=O)CC2)c1)N1CCN(Cc2cccc(-c3ccccc3)c2)CC1 | 1.9 | 2.1 | > 1000 | 15 to 25 | 15 to 25 | 15 to 25 | > 60 | > 60 | > 60 | > 60 | > 60 | > 60 | > 1000 | > 1000 | inactive | inactive | inactive | > 1000 | > 1000 | inactive
2 | O=C(Oc1cccc(N2CCS(=O)(=O)CC2)c1)N1CCN(Cc2cccc(Oc3ccccc3)c2)CC1 | 2.3 | 2.2 | > 1000 | 15 to 25 | 15 to 25 | 15 to 25 | > 60 | > 60 | > 60 | > 60 | > 60 | > 60 | > 1000 | > 1000 | inactive | inactive | inactive | > 1000 | > 1000 | inactive
3 | COc1ccc(N2CCN(C(=O)Oc3cccc(N4CCOCC4)c3)[C@H](C)C2)cc1 | 4.1 | 5.2 | > 1000 | 15 to 25 | 15 to 25 | 15 to 25 | > 60 | > 60 | > 60 | > 60 | > 60 | > 60 | > 1000 | > 1000 | inactive | inactive | inactive | > 1000 | > 1000 | inactive
4 | O=C(Oc1cccc(N2CCCCC2)c1)N1CCC(c2ccc(F)cc2)CC1 | 40 | 6.8 | > 1000 | 15 to 25 | 15 to 25 | 15 to 25 | > 60 | > 60 | > 60 | > 60 | > 60 | > 60 | > 1000 | > 1000 | inactive | inactive | inactive | > 1000 | > 1000 | inactive
5 | N#Cc1ccc(C2CCN(C(=O)Oc3cccc(N4CCS(=O)(=O)CC4)c3)CC2)cc1 | 22.7 | 9.9 | > 1000 | 15 to 25 | 15 to 25 | 15 to 25 | > 60 | > 60 | > 60 | > 60 | > 60 | > 60 | > 1000 | > 1000 | inactive | inactive | inactive | > 1000 | > 1000 | inactive
